Measurements: ChEMBL document CHEMBL1148339, “Synthesis, structure-activity relationships, and drug resistance of beta-d-3'-fluoro-2',3'-unsaturated nucleosides as anti-HIV Agents” (J Med Chem, 2004)

Substrate: Nc1ncnc2c1ncn2[C@H]1C=C[C@@H](CO)O1
Experiment: Menten constant against adenosine deaminase (ADA)
Method in brief: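 Deamination by calf intestinal mucosa adenosine deaminase (0.15 units, MW 33 000, in 2 mL) in phosphate buffer pH 7.4 at 25 °C, substrate 15–100 μM, monitored by UV at 265 nm. Initial rates from graphical fitting of concentration vs time; Vmax and KM from Lineweaver–Burk plot, kcat calculated from enzyme amount.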

B1: Adenosine deaminase (Bos taurus), P56658 (protein)
chain: MAQTPAFNKPKVELHVHLDGAIKPETILYYGRKRGIALPADTPEELQNIIGMDKPLSLPEFLAKFDYYMPAIAGCREAVKRIAYEFVEMKAKDGVVYVEVRYSPHLLANSKVEPIPWNQAEGDLTPDEVVSLVNQGLQEGERDFGVKVRSILCCMRHQPSWSSEVVELCKKYREQTVVAIDLAGDETIEGSSLFPGHVKAYAEAVKSGVHRTVHAGEVGSANVVKEAVDTLKTERLGHGYHTLEDATLYNRLRQENMHFEVCPWSSYLTGAWKPDTEHPVVRFKNDQVNYSLNTDDPLIFKSTLDTDYQMTKNEMGFTEEEFKRLNINAAKSSFLPEDEKKELLDLLYKAYGMPSPASAEQCL
B1 was tested, and the Km was 30 µM.
